Assay outcomes as filed in PubChem BioAssay.
LMP1 NFkB inh = EBV LMP1-driven NF-kappaB luciferase reporter inhibitors, primary screen, cell-based, luminescence, single point. LMP1-induced NF-kappaB luciferase reporter cells. inhibition, % at 12.5 µM. 350,000 compounds, 0.69% hits; in the data active means inhibition above about 41%; inconclusive means no clear call, values can overlap the other calls;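 further: 0% = neutral control wells and 100% = reference inhibitor control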
HIF activator = HIF pathway transcriptional activators, primary screen, cell-based, U2OS HRE-luciferase, luminescence. U2OS HRE-luciferase reporter; normalized: DMSO 0%, desferrioxamine 100%. activation, % at 7.5 µM (by protocol). 300,000 compounds, 0.32% hits;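 active means mean activation of at least 10% of the iron chelator positive control signal, with at least half of replicates also reaching 10%; inconclusive means mean and replicate majority disagree about reaching 10%; inactive means mean and most replicates under 10%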
NR2E3 ag-1 = inhibitors of NR2E3-RetCOR corepressor binding, primary screen, NR2E3 agonist project, biochemical, TR-FRET, GST-NR2E3, biotin-RetCOR. Photoreceptor-specific nuclear receptor (Homo sapiens), Q9Y5X4. 1536-well. inhibition of corepressor binding, % at 4.78 µM. 320,000 compounds, 0.12% hits;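 active means percent inhibition above the cutoff of mean plus 3 SD of all tested compounds, set per screening campaign, cut at about 20% in these data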;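 further: 0% = DMSO wells and 100% = biotin wells as full block of FRET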
Target sequence (Q9Y5X4 whole entry, looked up): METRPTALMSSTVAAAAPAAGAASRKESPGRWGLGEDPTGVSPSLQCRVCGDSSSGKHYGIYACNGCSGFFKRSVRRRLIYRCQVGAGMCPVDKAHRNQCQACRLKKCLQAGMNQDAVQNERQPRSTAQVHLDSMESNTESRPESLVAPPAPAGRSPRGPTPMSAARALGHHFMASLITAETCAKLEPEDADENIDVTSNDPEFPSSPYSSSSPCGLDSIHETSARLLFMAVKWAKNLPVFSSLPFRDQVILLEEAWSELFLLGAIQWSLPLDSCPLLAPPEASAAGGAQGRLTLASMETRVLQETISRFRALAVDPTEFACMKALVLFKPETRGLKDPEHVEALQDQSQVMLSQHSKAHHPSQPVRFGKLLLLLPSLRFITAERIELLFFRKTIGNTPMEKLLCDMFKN
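Material: NR2E3–RetCOR corepressor complex | Quantity: 1.35 nM GST-tagged NR2E3 final | Schedule: 5 h at 4 °C | Replication: Singlicate compound wells | Reagent: RetCOR corepressor, biotinylated, 7 nM | Controls: Biotin wells as high control, 0.6% DMSO wells as low control | Signal: TR-FRET, Eu(K)-anti-GST donor, streptavidin-D2 acceptor, ex 340, em 617/671 nm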
NR2E3 ag-2 = NR2E3 agonists in two-hybrid cells, primary screen, cell-based, luminescence, CHO-S, Gal4-NCOR/VP16-NR2E3; luciferase; inhibition of corepressor binding, % at 3.98 µM; 360,000 compounds, 0.35% hits; AID 602229, 2012;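 active means inhibition above the mean of all tested compounds plus 3 SD, cut at about 70% in these data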;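 further: 0% = DMSO with NR2E3 transfected cells and 100% = cells lacking NR2E3 construct; higher means lower luciferase signal from less NR2E3 corepressor binding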
TROY NFkB inh = inhibitors of TROY-driven NF-kB signaling, primary screen, Q293 LMP1-TROYcd cells, NF-kB luciferase, uHTS. Q293 LMP1-TROYcd NF-kB luciferase reporter, 4 h. 360,000 compounds, 0.98% hits. inhibition, % at 10 µM. AID 1347056, 2019;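 active means compounds whose plate-normalised and pattern-corrected inhibition of the luciferase reporter signal at the single screening dose is 50% or more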
The depositor's hits bear a star; u = inconclusive; x = no result shown. In the library only some 2% were active in any assay of this set; here they are far more common.

SMILES	LMP1 NFkB inh	HIF activator	NR2E3 ag-1	NR2E3 ag-2	TROY NFkB inh
CC1CCCCN1S(=O)(=O)c1ccc(N(C(=O)c2cnccn2)C(C(=O)NC2CCCC2)c2cccs2)cc1 (configuration not stated)	10	0	3	-1	-12
O=C(CSc1nc2ccccc2[nH]1)N/N=C/c1ccncc1	x	0	-1	17	57*
CCSc1nc(-c2ccccc2)c2cc(Cl)ccc2n1	-1	0	-4	-6	9
C/C(=N\OC(=O)c1ccc(Br)cc1)c1ccccn1	-3	0	0	-14	-39
COc1ccc(-c2nc(-c3ccccn3)no2)cc1	81*	-4	-5	36	83*
Cc1ncoc1C(=O)NC1CCCc2c1cnn2-c1ccc(C(C)(C)C)cc1 (configuration not stated)	23	1	x	96*	26
Cc1ccc(C(=O)Nc2ccc3ccccc3c2)cc1	17	-2	0	-90	54*
Cc1ccc(S(=O)(=O)N2CCCCC2)cc1NC(=O)Cn1ncc(Cl)c(Cl)c1=O	-31	x	x	10	80*
Cc1c(C(=O)N2CCN(Cc3ccc4c(c3)OCO4)CC2)sc2ncnc(N3CCN(c4ccccc4F)CC3)c12	13	0	1	-32	50
O=C(N/N=C/c1ccccc1Cl)c1n[nH]c2c1CCCC2	19	-1	2	-140	74*
O=C(NNC(=O)c1cc(-c2cccnc2)nc2ccccc12)Nc1ccc(Cl)cc1	-9	2	1	-74	52*
Cc1cccc2sc(NC(=O)C3CCN(C(=O)c4ccco4)CC3)nc12	0	1	1	2	1
Cc1ccc(S(=O)(=O)N2CCOCC2)cc1C(=O)OCCOc1cccc(Cl)c1	-16	-1	3	-16	12
CCCCOc1ccc(C(=O)NCC(=O)NC2CCC(C)CC2)cc1 (configuration not stated)	-1	0	-1	7	5
O=[N+]([O-])c1ccc(O)c(C=Nc2ccc3c(c2)OCCO3)c1	14	0	6	-9	56*
O=[N+]([O-])c1ccc(S(=O)(=O)c2ccccc2)nc1	53*	-1	-1	-6	58*
NC(=O)c1ccc(/C=N/O)[n+](Cc2ccccc2)c1	-3	0	2	13	18
CCC(=O)NC(c1cccs1)c1ccc2cccnc2c1O (configuration not stated)	74*	196*	3	-7	11
CC(=O)c1c(C)nc2ccccc2c1N	4	0	-1	8	7
O=C(Nc1ccc(-n2cnnn2)cc1)c1cn2ccccc2n1	-21	1	11	-7	-48
CCc1ccn2cc(-c3cc(-c4ccccc4)no3)nc2c1	70*	-5	3	-15	87*
Cc1ccc2c(c1)N(CC(=O)N1CCCC1)C(=O)c1cccnc1O2	61*	0	2	-14	-13
CNC(=O)c1cc2cc(OC)ccc2oc1=O	-4	0	3	6	15
Cc1coc2c1C(=O)C(=O)c1c-2ccc2c(C)cccc12	79*	1	13	-29	1
CCOc1ccc(-c2cnc3ccccc3n2)cc1	u	-6	-2	-78	63*
SMILES	LMP1 NFkB inh	HIF activator	NR2E3 ag-1	NR2E3 ag-2	TROY NFkB inh
Cc1cc(C)nc(S/C=C/C(=O)c2ccccc2F)n1	-43	1	-4	-24	70*
COc1ccc(OCC(=O)NNc2nc3ccccc3s2)cc1	-27	0	0	6	79*
CCN(CCCNC(=O)CCc1nc(-c2ccc(OC)cc2)no1)c1cccc(C)c1	0	143*	-3	-2	10
O=C1CC(C(=O)Nc2ccc(Br)cc2)C2(CCCC2)O1 (configuration not stated)	x	0	1	x	x
Cc1ccc(C)c(N2CCN(C(=O)c3cc(S(=O)(=O)N4CCCC4)cn3C)CC2)c1	2	0	-2	-19	3
Oc1cc(NCc2ccc(F)cc2)cc2cccnc12	12	x	x	-29	-12
